Screening data as filed in PubChem.
ALR inh = human ALR oxidase inhibition via reduced H2O2 | P55789 | purified ALR, DTT oxidation, H2O2 HRP-luminol luminescence | inhibition, % (test concentration not listed) | actives 3.8% (n = 290,000);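 active means mean replicate inhibition above about 79%, with every replicate also reaching it, limit read from the data; inconclusive means only one of the two criteria met; inactive means mean below limit and not every replicate reaching it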
Target sequence (P55789 whole entry, looked up): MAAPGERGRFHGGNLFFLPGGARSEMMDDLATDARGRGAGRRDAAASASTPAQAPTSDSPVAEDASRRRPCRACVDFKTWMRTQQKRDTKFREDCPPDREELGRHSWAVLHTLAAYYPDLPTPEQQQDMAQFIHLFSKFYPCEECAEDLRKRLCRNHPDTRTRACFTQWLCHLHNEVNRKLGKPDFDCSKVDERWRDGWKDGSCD
HDAC3 inh = human HDAC3 inhibition | actives 0.15% (n = 320,000) | recombinant HDAC3, fluorogenic peptide/trypsin coupled, fluorescence | AID 2718 | O15379 | inhibition, % at 8.3 µM; in the data active means inhibition above about 26%, passing the limit was not always enough; inconclusive means no clear call, values can overlap the other calls
M18AAP inhibitor = PfM18AAP enzyme inhibition | recombinant PfM18AAP, H-Glu-NHMec fluorogenic cleavage | actives 1.2% (n = 290,000) | inhibition, % at 7.35 µM;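 active means inhibition above the campaign mean inhibition over all tested compounds plus 3 SD, cut at about 28% in these data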;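 further: 0% = plate median of test compound wells and 100% = 2 mM ZnCl2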
Rtt109 HAT inh = blocks Candida albicans Rtt109/Vps75 acetyltransferase activity; inhibition, % at 34.9 µM; AID 540336; purified Rtt109/Vps75, ThioGlo CoA-SH fluorescence, 4 h; actives 0.16% (n = 330,000); Q5AAJ8;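 active means inhibition of at least 50% in every replicate; inconclusive means best replicate reaches 50% inhibition but some replicates fall short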
UCH37 DUB inh = blocks the human deubiquitinase UCH37 | inhibition, % (test concentration not listed) | actives 0.33% (n = 330,000) | Q9Y5K5 | purified proteasome/UCH37, Ub-AMC cleavage fluorescence;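 active means mean inhibition over replicate wells above about 20%, limit read from the data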;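 further: 0% = compound-free wells with enzyme and 100% = wells lacking proteasome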
Target sequence (Q9Y5K5 whole entry, looked up): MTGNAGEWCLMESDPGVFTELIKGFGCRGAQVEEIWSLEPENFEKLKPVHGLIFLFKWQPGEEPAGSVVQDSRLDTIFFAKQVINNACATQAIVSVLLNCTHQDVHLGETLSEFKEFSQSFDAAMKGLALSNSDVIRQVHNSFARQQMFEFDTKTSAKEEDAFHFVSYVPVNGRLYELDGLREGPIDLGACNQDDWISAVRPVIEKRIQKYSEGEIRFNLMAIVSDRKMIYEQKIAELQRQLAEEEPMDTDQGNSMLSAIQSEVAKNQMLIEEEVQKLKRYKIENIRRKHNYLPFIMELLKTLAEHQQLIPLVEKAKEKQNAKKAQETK
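Material: Human UCH37 enzyme supplied as purified proteasome complex | Schedule: 30 min preincubation with enzyme, 25 min cleavage at room temperature | Detection: AMC fluorescence 355/460 nm | Measure: % inhibition of Ub-AMC cleavage fluorescence | Controls: Wells without proteasome as full block, compound-free enzyme plus substrate as uninhibited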
FAS TE block = FAS thioesterase (human) inhibition; AID 602261; P49327; recombinant FAS-TE, OMFH fluorogenic substrate, fluorescence endpoint; inhibition, % at 15 µM; actives 0.67% (n = 360,000);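 active means compounds whose normalised, plate-corrected inhibition of enzyme fluorescence in the single-dose primary screen is 50% or more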;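 further: 0% = DMSO with enzyme and 100% = substrate without enzyme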
Active calls of the source: *; i = inactive; u = inconclusive; x = not tested or not shown. The list is not random: actives were taken first. Their share in the collection is about 4.6%.

SMILES | ALR inh | HDAC3 inh | M18AAP inhibitor | Rtt109 HAT inh | UCH37 DUB inh | FAS TE block
Cc1cccc(Nc2nc(-c3c(C)nc4ccccn34)cs2)c1 | 40 | 4 | 5 | x | -14 | 4
COc1cc(C2CC(c3ccccc3)=NN2c2ccccc2)ccc1OCC(=O)O (centres undefined) | 99* | -114 | 1 | -134 | i | -6
O=C(C[n+]1cccc(C=NO)c1)N1CCCc2ccccc21 | x | x | x | x | 1 | x
CCN1C(=NN)c2cccc3cccc1c23 | x | x | x | x | 6 | x
CON=C(CNC(=O)c1ccccc1Cl)c1ccc(Cl)cc1 | x | x | x | x | -6 | x
COc1ccc(NC(=O)CSCc2cc(=O)n3ccsc3n2)cc1 | -3 | 2 | -5 | -12 | 1 | -4
CC(=O)Nc1nc(-c2cccs2)cs1 | -4 | 6 | -3 | 5 | 0 | -5
CON=Cc1ccc(N2CCN(C(=O)c3ccc(C)cc3)CC2)c([N+](=O)[O-])c1 | x | x | x | x | 5 | x
CC1(C)Cc2ccccc2C2=NNC(=O)C2=N1 | 99* | 5 | 1 | x | i | -5
COC(=O)c1sc(NC(=O)c2ccc(Cn3cc(Cl)cn3)o2)c(C#N)c1C | 88* | -2 | -5 | 15 | 2 | -8
O=C(NNC1=NS(=O)(=O)c2ccccc21)c1ccc(Cl)cc1 | 89* | 10 | 6 | x | 11 | -5
CCOC(=O)c1oc2ccccc2c1CN1CCN(c2ccccc2)CC1 | 94* | 10 | 4 | 9 | 3 | 20
O=C(Nc1ccc(Cl)cc1)Nc1ccccc1C(=O)O | 14 | -23 | 3 | 2 | 1 | -4
O=C1CCc2cc(S(=O)(=O)NC(Cc3ccccc3)C(=O)NC3CCCC3)ccc2N1 (centres undefined) | 84* | -5 | -7 | 3 | 4 | -4
Cc1cc(C)c2c(=O)[nH]c(SCC(=O)c3ccc(C)c(C)c3)nc2n1 | 98* | 10 | -2 | 6 | 2 | 4
COc1ccc(N2CCN(C(=O)C3(S(=O)(=O)c4ccc(C)cc4)CC3)CC2)cc1 | 86* | -2 | 1 | 4 | 4 | 5
CCOc1ccc(NC(=O)CSc2nc3ccsc3c(=O)n2CCC(=O)O)cc1 | 95* | 0 | 3 | 4 | 2 | -3
N#CCC(=O)NN=Cc1cn(Cc2ccc3ccccc3c2)c2ccccc12 | x | x | x | x | -5 | x
N#Cc1ccsc1NC(=O)CN1CCN(c2ccccc2O)CC1 | 99* | 0 | 7 | -1 | 1 | -4
CCNC(=S)N1CCc2cc(OC)c(OC)cc2C1COc1ccc(OC)cc1 (centres undefined) | 1 | 4 | -1 | -6 | 2 | 16
Cc1cc(-c2ccccc2)nc(NN=Cc2ccc(N(C)C)cc2)n1 | x | x | x | x | 6 | x
COCCCNc1c2c(nc3ccccc13)CCC2 | x | x | x | x | x | -8
O=C(NCCc1nc2ccccc2[nH]1)c1ccc(Cl)c([N+](=O)[O-])c1 | 20 | -2 | 2 | -3 | x | 24
ON=C(c1ccc(Cl)cc1)c1cc2ccccc2o1 | x | x | x | x | 5 | x
O=C(CSc1ccc2ccccc2n1)NCCCN1CCCC1=O | 0 | 8 | x | -13 | 1 | -9
SMILES | ALR inh | HDAC3 inh | M18AAP inhibitor | Rtt109 HAT inh | UCH37 DUB inh | FAS TE block
CC(C)(C)OC(=O)N1CCN(C(=O)c2ncn(Cc3ccccc3)c2C(=O)N2CCN(C(=O)OC(C)(C)C)CC2)CC1 | 4 | -6 | x | 2 | 29* | -7
CC(=O)c1cccc(NC(=O)CSc2ncc(C(=O)Nc3ccccc3)c(=O)n2C)c1 | 99* | -2 | x | 14 | -82 | 20
CC(=O)Nc1ccc(NC(=O)CSc2ccc(-c3ccco3)nn2)cc1 | 96* | 0 | -13 | -4 | 2 | -2
COc1cc2c(cc1OC)[C@@H]1Cc3cc4c(cc3[C@H](C2)N1C)OCO4 | -4 | 34* | 4 | 5 | 2 | -11
Cc1cc(C)c2sc(C)[n+](CCCS(=O)(=O)[O-])c2c1 | 15 | 0 | -18 | 90* | 4 | -8
CCC1C/C(=C/c2ccco2)C(=O)/C(=C/c2ccco2)C1 (centres undefined) | 97* | 7 | 18 | x | x | x
c1ccc2c(c1)[nH]c1c(NCC3CCCO3)ncnc12 (centres undefined) | 82* | -8 | 2 | 1 | -7 | -2
O=C(O)c1cc(-c2c[nH]c3ccccc23)nc2ccc3ccccc3c12 | 92* | -55 | 2 | 12 | x | -2
C/C(C=NNC(=O)NC1CCCCC1)=C\c1ccccc1 | x | x | x | x | 2 | x
COc1ccc(C=NNC(=O)c2ccn[nH]2)cc1COc1ccc(Cl)cc1 | x | x | x | x | 0 | x
CCCOc1ccc(C=NNC(=O)C2CC2)c(OCCC)c1 | x | x | x | x | 7 | x
Cc1ccc(NCc2n[nH]c(=S)n2-c2ccccc2)cc1 | 98* | 1 | 12 | -2 | 0 | -10
CCNC(=O)NC(=O)CSc1ccc2ccccc2c1 | 98* | 1 | -7 | 13 | 1 | 6
CC1=CC(=O)c2c(O)ccc(O)c2C1=O | -10 | 3 | 35* | x | x | x
CCCn1c(NN=C(C)/C=C/c2ccccc2)nc2c1c(=O)[nH]c(=O)n2C | x | x | x | x | -16 | x
Cc1c(NC(=O)c2cc(=O)[nH]c(=O)[nH]2)c(=O)n(-c2ccccc2)n1C | x | 0 | 5 | 19 | 5 | -1
Cc1cc(CSC(=N)N)c(CSC(=N)N)cc1C | 99* | 0 | -6 | -1 | 10 | -8
Cc1[nH]n(-c2ccccc2)c(=O)c1N=Nc1ccc2c(c1)OCO2 | x | 0 | 2 | 0 | 8 | 5
CCN(CC)c1ccc(/C=C2\C(=N)N3N=C(CC(=O)N4CCOCC4)SC3=NC2=O)cc1 | 98* | -4 | 0 | 9 | 21* | -66
CN(C)c1ccc(-c2nc3cnccn3c2Nc2ccc3c(c2)OCCO3)cc1 | 98* | 14 | -5 | 0 | -49 | 6
Cc1cc(Cl)ccc1OCC(=O)N1CCCN(C(=O)COc2ccc(Cl)cc2C)CC1 | -12 | 8 | 3 | 21 | 3 | 43
Cc1c(OCC(F)(F)F)ccnc1CS(=O)c1nc2ccccc2[nH]1 (centres undefined) | 97* | 3 | 22 | 0 | -1 | 0
N#Cc1c(NC(=O)c2cccc(S(=O)(=O)Nc3ccc(C(=O)O)cc3)c2)sc2c1CCCC2 | 89* | 8 | 13 | 14 | 7 | 5
CC(=NO)C(C)(C)Nc1cccc(Br)c1 | x | x | x | x | 4 | x
Cc1ccc(NC(=O)CN(C)C(=O)COC(=O)COc2ccc(C#N)cc2)cc1 | 6 | -2 | x | 6 | 1 | -2
SMILES | ALR inh | HDAC3 inh | M18AAP inhibitor | Rtt109 HAT inh | UCH37 DUB inh | FAS TE block
Cc1ccc(NCC(=O)N/N=C/c2ccc(OC(=O)c3ccco3)cc2)cc1 | 99* | 16 | 1 | 4 | x | 6
Cc1cc(C=NNC(N)=S)c(C)n1-c1ccc(Br)cc1 | x | x | x | x | -3 | x
Cc1cc2c(cc1C)-c1c(ssc1=Nc1ccc(S(N)(=O)=O)cc1)C(C)(C)N2 | -3 | 1 | 3 | 7 | 4 | 6
O=C(NNC(=S)Nc1ccccc1)c1ccco1 | 36 | -5 | 5 | -3 | 5 | -8
O=C(C[n+]1ccccc1)NN=Cc1cc(Br)ccc1F | x | x | x | x | 4 | x
O=C1Nc2ccccc2N=C(c2ccccc2)c2ccccc21 | 83* | 2 | 1 | x | 2 | 15
Cc1cccc(C2=NN(c3ccccc3)[C@@H](C(=O)N3CCOC3=O)[C@@H]2c2ccc(F)cc2)c1 | x | x | x | 0 | -146 | 42
